Assay results collected from several papers.
Compare with care: the assays were run in different laboratories. pIC50: −log10 of the molar value. Values after ≈ are worked out from the molar mass of the structure shown.

| Structure (SMILES) | tested on | test | system | conditions | quantity | result |
| --- | --- | --- | --- | --- | --- | --- |
| CC(=O)C1=NN(c2ccc([N+](=O)[O-])cc2)C(=C(C#N)C(=O)c2ccc(Nc3cnccn3)cc2)S1 | Salmonella enterica | microbial growth, broth dilution | ATCC13076 TYPHIMURIUM |  | MIC | 12.5 µg/mL (≈ 25.7 µM) |
| O=C(O)c1cn(C2CC2)c2cc(N3CCNCC3)c(F)cc2c1=O | Bacillus cereus | microbial growth, well diffusion |  | 20 µg/mL | inhibition zone | 5 mm |
| CN(C)CCNC(=O)c1ccc(-c2nc3ccc4[nH]ncc4c3c3c2CCCC3)cc1 | BJ | cell growth or viability |  | 72 h | GI50 | > 10 µM |
| CCS(=O)(=O)Oc1ccc(C=NNC(=O)CSc2nc3ccc(Cl)cc3c(=O)n2-c2ccccc2)cc1 | Salmonella enterica | microbial growth, broth dilution | TYPHIMURIUM |  | MIC | 21 µg/mL |
| CC(=O)OCC1=C(C(=O)O)N2C(=O)[C@@H](NC(=O)Cc3cccs3)[C@H]2SC1 | Salmonella enterica | microbial growth, broth dilution | ATCC13076 TYPHIMURIUM |  | MIC | 3.12 µg/mL (≈ 7.88 µM) |
| O=C(O)c1ccc(NCc2ccc([N+](=O)[O-])cc2)cc1 | NCI-H69 | cell growth or viability, resazurin |  | 72 h | pIC50 | < 4.00 |
| CN(C)CCNC(=O)c1ccc(-c2nc3ccc4[nH]ncc4c3c3c2CCCC3)c(F)c1 | BJ | cell growth or viability |  | 72 h | GI50 | 9.72 µM |
| Nc1ccc(S(=O)(=O)Nc2ncccn2)cc1 | Bacillus cereus | microbial growth, well diffusion |  | 20 µg/mL | inhibition zone | 3 mm |
| Cc1n[nH]c2ccc3nc(-c4ccc(C(=O)NCCN(C)C)cc4)c4c(c3c12)CCCCC4 | BJ | cell growth or viability |  | 72 h | GI50 | > 10 µM |
| CC(C)c1ccc(/C=C2\N=C(SCC(=O)O)N(c3ccccc3)C2=O)cc1 | Bacillus cereus | microbial growth, broth dilution | ATCC14579 |  | MIC | 12 µg/mL (≈ 31.5 µM) |
| O=C(O)c1ccc(NCc2cc(Br)ccc2O)cc1 | NCI-H69 | cell growth or viability, resazurin |  | 72 h | pIC50 | < 4.00 |
| Cc1cccc2c(=O)n(-c3ccccc3)c(SCC(=O)NN=Cc3ccc(OS(C)(=O)=O)cc3)nc12 | Bacillus cereus | microbial growth, well diffusion |  | 20 µg/mL | inhibition zone | 2 mm |
| Cc1n[nH]c2ccc3nc(-c4ccc(C(=O)NCCN(C)C)cc4)c4c(c3c12)CCCC4 | BJ | cell growth or viability |  | 72 h | GI50 | 7.16 µM |
| COc1cccc(CNc2ccc(C(=O)O)cc2)c1 | NCI-H69 | cell growth or viability, resazurin |  | 72 h | pIC50 | < 4.00 |
| N=c1sc(C(=O)c2ccc(Nc3cnccn3)cc2)nn1-c1ccc([N+](=O)[O-])cc1 | Salmonella enterica | microbial growth, broth dilution | ATCC13076 TYPHIMURIUM |  | MIC | 6.25 µg/mL (≈ 14.9 µM) |
| CCCS(=O)(=O)Oc1ccc(C=NNC(=O)CSc2nc3c(C)cccc3c(=O)n2-c2ccccc2)cc1OC | Salmonella enterica | microbial growth, broth dilution | TYPHIMURIUM |  | MIC | 49 µg/mL (≈ 84.4 µM) |
| CN(C)CCNC(=O)c1ccc(-c2nc3ccc4[nH]ncc4c3c3c2CCCCC3)c(F)c1 | BJ | cell growth or viability |  | 72 h | GI50 | 6.58 µM |
| N=c1sc(C(=O)c2ccc(Nc3cnccn3)cc2)nn1-c1ccccc1 | Salmonella enterica | microbial growth, broth dilution | ATCC13076 TYPHIMURIUM |  | MIC | 100 µg/mL (≈ 267 µM) |
